Tested on: HEK-293T
Test: Multiplex assay against HEK293T;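 on Population Tubulin-Different-Phenotype (%): share of the cells with healthy nuclei that show this phenotype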
Format: toxicity, cell-based
Conditions: human
Outline: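 Live cells were stained at seeding with Hoechst33342, BioTracker Green Microtubule Cytoskeleton Dye, MitoTracker Red and Annexin V Alexa Fluor 680. Following compound addition, they were imaged on a CQ1 microscope at 37°C and 5% CO2 and gated by CellPathfinder machine learning into Hoechst high-intensity objects or normal cells, with normal cells split into healthy, pyknosed or fragmented nuclei and pyknosed cells into mitotic or apoptotic. Tubulin, mitochondrial-mass and membrane-permeability phenotypes are per cents of healthy-nucleus cells.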

[1] = 12 h, 1 µM, compound concentration 1 uM, replicate 1
[2] = 12 h, 1 µM, compound concentration 1 uM, replicate 2
[3] = 12 h, 10 µM, compound concentration 10 uM, replicate 1
[4] = 12 h, 10 µM, compound concentration 10 uM, replicate 2
[5] = 24 h, 1 µM, compound concentration 1 uM, replicate 1
[6] = 24 h, 1 µM, compound concentration 1 uM, replicate 2
[7] = 24 h, 10 µM, compound concentration 10 uM, replicate 1
[8] = 24 h, 10 µM, compound concentration 10 uM, replicate 2
[9] = 48 h, 1 µM, compound concentration 1 uM, replicate 1
[10] = 48 h, 1 µM, compound concentration 1 uM, replicate 2
[11] = 48 h, 10 µM, compound concentration 10 uM, replicate 1
[12] = 48 h, 10 µM, compound concentration 10 uM, replicate 2

CCN1CCN(Cc2ccc(Nc3ncc(F)c(-c4cc(F)c5nc(C)n(C(C)C)c5c4)n3)nc2)CC1.CS(=O)(=O)O
Population Apoptotic (%) [1]: 60%
Population Fragmented Nuclei (%) [1]: 17%
Population Healthy Nuclei (%) [1]: 19%
Population Hoechst High Intensity Objects (%) [1]: 17%
Population Membrane Permeable-Phenotype (%) [1]: 0%
Population Mitochondria Different-Phenotype (%) [1]: 94%
Population Mitotic Cells (%) [1]: 40%
Population Normal (%) [1]: 82%
Population Pyknosed Nuclei (%) [1]: 63%
Population Tubulin-Different-Phenotype (%) [1]: 92%
Total Cell Count [1]: 249
Population Apoptotic (%) [2]: 40%
Population Fragmented Nuclei (%) [2]: 7%
Population Healthy Nuclei (%) [2]: 27%
Population Hoechst High Intensity Objects (%) [2]: 4%
Population Membrane Permeable-Phenotype (%) [2]: 14%
Population Mitochondria Different-Phenotype (%) [2]: 83%
Population Mitotic Cells (%) [2]: 59%
Population Normal (%) [2]: 95%
Population Pyknosed Nuclei (%) [2]: 64%
Population Tubulin-Different-Phenotype (%) [2]: 81%
Total Cell Count [2]: 181
Population Apoptotic (%) [3]: 74%
Population Fragmented Nuclei (%) [3]: 14%
Population Healthy Nuclei (%) [3]: 1%
Population Hoechst High Intensity Objects (%) [3]: 25%
Population Membrane Permeable-Phenotype (%) [3]: 0%
Population Mitochondria Different-Phenotype (%) [3]: 33%
Population Mitotic Cells (%) [3]: 25%
Population Normal (%) [3]: 74%
Population Pyknosed Nuclei (%) [3]: 84%
Population Tubulin-Different-Phenotype (%) [3]: 66%
Total Cell Count [3]: 289
Population Apoptotic (%) [4]: 62%
Population Fragmented Nuclei (%) [4]: 12%
Population Healthy Nuclei (%) [4]: 25%
Population Hoechst High Intensity Objects (%) [4]: 21%
Population Membrane Permeable-Phenotype (%) [4]: 2%
Population Mitochondria Different-Phenotype (%) [4]: 79%
Population Mitotic Cells (%) [4]: 37%
Population Normal (%) [4]: 79%
Population Pyknosed Nuclei (%) [4]: 62%
Population Tubulin-Different-Phenotype (%) [4]: 97%
Total Cell Count [4]: 219
Population Apoptotic (%) [5]: 63%
Population Fragmented Nuclei (%) [5]: 19%
Population Healthy Nuclei (%) [5]: 32%
Population Hoechst High Intensity Objects (%) [5]: 18%
Population Membrane Permeable-Phenotype (%) [5]: 0%
Population Mitochondria Different-Phenotype (%) [5]: 100%
Population Mitotic Cells (%) [5]: 36%
Population Normal (%) [5]: 81%
Population Pyknosed Nuclei (%) [5]: 47%
Population Tubulin-Different-Phenotype (%) [5]: 95%
Total Cell Count [5]: 253
Population Apoptotic (%) [6]: 51%
Population Fragmented Nuclei (%) [6]: 5%
Population Healthy Nuclei (%) [6]: 45%
Population Hoechst High Intensity Objects (%) [6]: 5%
Population Membrane Permeable-Phenotype (%) [6]: 2%
Population Mitochondria Different-Phenotype (%) [6]: 88%
Population Mitotic Cells (%) [6]: 48%
Population Normal (%) [6]: 94%
Population Pyknosed Nuclei (%) [6]: 48%
Population Tubulin-Different-Phenotype (%) [6]: 94%
Total Cell Count [6]: 201
Population Apoptotic (%) [7]: 72%
Population Fragmented Nuclei (%) [7]: 23%
Population Healthy Nuclei (%) [7]: 0%
Population Hoechst High Intensity Objects (%) [7]: 23%
Population Membrane Permeable-Phenotype (%) [7]: 0%
Population Mitochondria Different-Phenotype (%) [7]: 0%
Population Mitotic Cells (%) [7]: 27%
Population Normal (%) [7]: 76%
Population Pyknosed Nuclei (%) [7]: 76%
Population Tubulin-Different-Phenotype (%) [7]: 0%
Total Cell Count [7]: 287
Population Apoptotic (%) [8]: 79%
Population Fragmented Nuclei (%) [8]: 4%
Population Healthy Nuclei (%) [8]: 18%
Population Hoechst High Intensity Objects (%) [8]: 21%
Population Membrane Permeable-Phenotype (%) [8]: 3%
Population Mitochondria Different-Phenotype (%) [8]: 93%
Population Mitotic Cells (%) [8]: 20%
Population Normal (%) [8]: 78%
Population Tubulin-Different-Phenotype (%) [8]: 93%
Total Cell Count [8]: 213
Population Apoptotic (%) [9]: 58%
Population Fragmented Nuclei (%) [9]: 29%
Population Healthy Nuclei (%) [9]: 28%
Population Hoechst High Intensity Objects (%) [9]: 17%
Population Membrane Permeable-Phenotype (%) [9]: 0%
Population Mitochondria Different-Phenotype (%) [9]: 81%
Population Mitotic Cells (%) [9]: 41%
Population Normal (%) [9]: 82%
Population Pyknosed Nuclei (%) [9]: 42%
Population Tubulin-Different-Phenotype (%) [9]: 89%
Total Cell Count [9]: 254
Population Apoptotic (%) [10]: 62%
Population Fragmented Nuclei (%) [10]: 9%
Population Healthy Nuclei (%) [10]: 65%
Population Hoechst High Intensity Objects (%) [10]: 6%
Population Membrane Permeable-Phenotype (%) [10]: 1%
Population Mitochondria Different-Phenotype (%) [10]: 71%
Population Mitotic Cells (%) [10]: 37%
Population Normal (%) [10]: 93%
Population Pyknosed Nuclei (%) [10]: 24%
Population Tubulin-Different-Phenotype (%) [10]: 93%
Total Cell Count [10]: 243
Population Apoptotic (%) [11]: 80%
Population Fragmented Nuclei (%) [11]: 27%
Population Healthy Nuclei (%) [11]: 0%
Population Hoechst High Intensity Objects (%) [11]: 27%
Population Membrane Permeable-Phenotype (%) [11]: 100%
Population Mitochondria Different-Phenotype (%) [11]: 100%
Population Mitotic Cells (%) [11]: 19%
Population Normal (%) [11]: 72%
Population Pyknosed Nuclei (%) [11]: 72%
Population Tubulin-Different-Phenotype (%) [11]: 0%
Total Cell Count [11]: 291
Population Apoptotic (%) [12]: 83%
Population Fragmented Nuclei (%) [12]: 10%
Population Healthy Nuclei (%) [12]: 11%
Population Hoechst High Intensity Objects (%) [12]: 28%
Population Membrane Permeable-Phenotype (%) [12]: 11%
Population Mitochondria Different-Phenotype (%) [12]: 94%
Population Mitotic Cells (%) [12]: 16%
Population Normal (%) [12]: 71%
Population Pyknosed Nuclei (%) [12]: 77%
Population Tubulin-Different-Phenotype (%) [12]: 88%
Total Cell Count [12]: 202

Source: ChEMBL document CHEMBL4689842, “EUbOPEN Chemogenomics Library wave 1” (2021)
